# Assay results reported in ChEMBL document CHEMBL1148788 (J Med Chem, 2007).
# “And” between values parts separate entries of the source, which are not always exact repeats. Equal values may be shown once. The source made the active and inactive calls. No cut-off for these calls is given here.
# Experiments:
# [1] = Displacement of [3H]methyllycaconitine from chimeric alpha-7nAChR D197A mutant/5HT3A receptor in tsA201 cells; assay type: cell-based, Homo sapiens
# Summary of the method: (§1)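 tsA-201 cells transiently transfected with 4 µg WT or mutant α7/5-HT3A chimera and assayed 2 days later. Membranes washed twice at 50000g in 50 mM Tris-HCl pH 7.2. Incubated with 0.5 nM [3H]MLA and compound for 2.5 h at room temperature with shaking; nonspecific binding with 5 mM (S)-nicotine. PEI-soaked GF/C filtration, scintillation counting. Ki derived; duplicate, 3–7 experiments.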
# [2] = tested on: tsA201; experiment: Displacement of [3H]methyllycaconitine from chimeric alpha-7nAChR W55A/Y195A mutant /5HT3A receptor in tsA201 cells; assay type: cell-based; conditions: Homo sapiens; summary of the method: as §1
# [3] = Displacement of [3H]methyllycaconitine from chimeric alpha-7nAChR K145R mutant /5HT3A receptor in tsA201 cells; assay type: cell-based, Homo sapiens; summary of the method: as §1
# [4] = Antagonist activity at human alpha7nAChR Y93A mutant co-expressed with human Ric3 in tsA201 cells by FMP assay; assay type: functional, cell-based
# [5] = Antagonist activity at human alpha7 nAChR W149Y mutant co-expressed with human Ric3 in tsA201 cells by FMP assay; assay type: functional, cell-based
# [6] = Antagonist activity at human alpha-7 nAChR Y188A mutant coexpressed with human Ric3 in tsA201 cells by FMP assay; assay type: functional, cell-based
# [7] = Antagonist activity at human alpha-7 nAChR Y195A mutant coexpressed with human Ric3 in tsA201 cells by FMP assay; assay type: functional, cell-based
# [8] = target: Neuronal acetylcholine receptor; alpha4/beta2 (Rattus norvegicus, UniProt P09483+P12390); experiment: Displacement of [3H]epibatidine from rat recombinant alpha-4-beta-2 nAChR in HEK293 cell line; assay type: cell-based
# Chain of Neuronal acetylcholine receptor; alpha4/beta2 (P09483 whole entry): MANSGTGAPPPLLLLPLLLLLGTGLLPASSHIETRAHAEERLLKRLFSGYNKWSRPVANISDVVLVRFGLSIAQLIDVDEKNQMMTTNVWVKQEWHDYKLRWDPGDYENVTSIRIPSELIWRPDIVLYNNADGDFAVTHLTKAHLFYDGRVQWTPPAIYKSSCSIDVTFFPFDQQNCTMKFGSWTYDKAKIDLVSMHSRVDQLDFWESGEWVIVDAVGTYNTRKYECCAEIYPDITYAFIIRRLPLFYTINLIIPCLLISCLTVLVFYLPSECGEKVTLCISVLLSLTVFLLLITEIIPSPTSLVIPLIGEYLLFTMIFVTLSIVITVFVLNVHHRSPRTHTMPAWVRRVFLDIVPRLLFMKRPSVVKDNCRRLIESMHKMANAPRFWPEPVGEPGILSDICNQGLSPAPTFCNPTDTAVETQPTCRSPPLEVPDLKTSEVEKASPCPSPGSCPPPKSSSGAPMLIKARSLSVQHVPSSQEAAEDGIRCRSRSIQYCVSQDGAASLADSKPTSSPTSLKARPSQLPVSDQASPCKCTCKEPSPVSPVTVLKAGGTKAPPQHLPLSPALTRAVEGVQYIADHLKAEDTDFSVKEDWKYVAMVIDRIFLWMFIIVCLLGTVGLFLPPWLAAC
# Chain of Neuronal acetylcholine receptor; alpha4/beta2 (P12390 whole entry): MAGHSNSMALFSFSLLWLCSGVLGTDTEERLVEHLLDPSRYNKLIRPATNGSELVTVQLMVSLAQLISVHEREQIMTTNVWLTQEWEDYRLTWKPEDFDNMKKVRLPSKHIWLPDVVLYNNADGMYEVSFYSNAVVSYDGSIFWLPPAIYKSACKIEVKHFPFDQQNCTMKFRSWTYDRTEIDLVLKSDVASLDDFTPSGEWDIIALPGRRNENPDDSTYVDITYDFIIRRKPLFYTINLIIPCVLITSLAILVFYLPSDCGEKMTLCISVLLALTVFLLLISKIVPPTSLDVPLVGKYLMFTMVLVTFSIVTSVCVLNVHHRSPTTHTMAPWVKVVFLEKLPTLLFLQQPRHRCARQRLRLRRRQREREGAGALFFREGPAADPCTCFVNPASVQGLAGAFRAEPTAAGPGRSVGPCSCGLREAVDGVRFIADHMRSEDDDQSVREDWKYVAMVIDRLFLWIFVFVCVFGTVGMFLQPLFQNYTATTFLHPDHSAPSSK
# [9] = target: T1, Neuronal acetylcholine receptor; alpha3/beta4 (Rattus norvegicus, UniProt P04757+P12392); experiment: Displacement of [3H]epibatidine from recombinant rat alpha-3-beta-4 nAChr in HEK293 cell line; assay type: cell-based
# T1 sequence (P04757 whole entry): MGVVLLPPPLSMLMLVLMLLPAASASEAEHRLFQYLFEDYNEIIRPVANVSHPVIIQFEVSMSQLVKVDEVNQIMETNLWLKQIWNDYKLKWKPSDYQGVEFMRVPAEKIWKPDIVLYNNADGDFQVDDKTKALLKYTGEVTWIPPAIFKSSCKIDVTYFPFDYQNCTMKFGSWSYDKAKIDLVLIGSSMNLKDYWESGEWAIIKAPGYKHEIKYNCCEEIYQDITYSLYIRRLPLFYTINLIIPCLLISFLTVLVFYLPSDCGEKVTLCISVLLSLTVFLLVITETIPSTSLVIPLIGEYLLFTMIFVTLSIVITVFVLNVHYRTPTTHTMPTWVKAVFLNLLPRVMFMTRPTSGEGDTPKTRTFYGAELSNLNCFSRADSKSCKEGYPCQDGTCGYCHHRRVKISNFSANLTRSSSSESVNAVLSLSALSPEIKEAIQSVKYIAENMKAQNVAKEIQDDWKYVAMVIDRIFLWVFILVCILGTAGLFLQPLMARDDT
# T1 sequence (P12392 whole entry): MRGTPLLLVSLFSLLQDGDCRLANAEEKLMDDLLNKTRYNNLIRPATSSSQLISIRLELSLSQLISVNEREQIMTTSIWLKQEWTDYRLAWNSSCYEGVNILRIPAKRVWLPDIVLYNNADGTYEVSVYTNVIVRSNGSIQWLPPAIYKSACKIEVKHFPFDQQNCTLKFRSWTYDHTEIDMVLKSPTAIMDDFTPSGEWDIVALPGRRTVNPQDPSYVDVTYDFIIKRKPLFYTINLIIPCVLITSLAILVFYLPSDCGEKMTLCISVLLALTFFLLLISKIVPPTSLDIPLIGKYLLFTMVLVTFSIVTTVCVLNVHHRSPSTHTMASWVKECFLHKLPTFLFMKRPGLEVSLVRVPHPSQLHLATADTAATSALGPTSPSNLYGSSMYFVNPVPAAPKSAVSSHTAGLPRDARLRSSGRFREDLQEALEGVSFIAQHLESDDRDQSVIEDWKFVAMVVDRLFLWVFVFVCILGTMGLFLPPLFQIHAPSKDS
# [10] = target: Neuronal acetylcholine receptor; alpha4/beta4 (Rattus norvegicus, UniProt P09483+P12392); experiment: Displacement of [3H]epibatidine from recombinant rat alpha-4-beta-4 nAChr in HEK293 cell line; assay type: cell-based
# Chain of Neuronal acetylcholine receptor; alpha4/beta4 (P09483 whole entry): as the sequence (P09483 whole entry) above
# Chain of Neuronal acetylcholine receptor; alpha4/beta4 (P12392 whole entry): as the sequence (P12392 whole entry) above
# [11] = target: T2, Neuronal acetylcholine receptor subunit alpha-7 (Homo sapiens, UniProt P36544); experiment: Displacement of [3H]methyllycaconitine from human alpha-7 in tsA201 cells coexpressed with 5HT3A receptor; assay type: cell-based
# Target sequence in this assay (P36544 whole entry): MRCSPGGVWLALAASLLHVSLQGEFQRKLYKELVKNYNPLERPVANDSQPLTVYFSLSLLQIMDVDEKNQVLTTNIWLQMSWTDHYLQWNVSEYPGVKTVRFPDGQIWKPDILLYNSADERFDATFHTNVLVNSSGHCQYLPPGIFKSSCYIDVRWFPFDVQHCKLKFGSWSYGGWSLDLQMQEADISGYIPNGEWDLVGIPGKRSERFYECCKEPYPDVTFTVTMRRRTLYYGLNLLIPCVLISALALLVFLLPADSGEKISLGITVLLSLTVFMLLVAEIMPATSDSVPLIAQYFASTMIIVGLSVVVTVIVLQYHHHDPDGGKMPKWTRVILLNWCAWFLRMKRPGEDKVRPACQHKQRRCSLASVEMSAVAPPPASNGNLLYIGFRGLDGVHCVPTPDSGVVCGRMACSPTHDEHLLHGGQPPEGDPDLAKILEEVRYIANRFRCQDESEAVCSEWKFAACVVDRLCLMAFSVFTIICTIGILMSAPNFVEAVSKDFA
# [12] = target: T2, Neuronal acetylcholine receptor subunit alpha-7; experiment: Displacement of [3H]methyllycaconitine from alpha7 nAChR in tsA201 cells co-expressed with Ric3; assay type: cell-based
# Target sequence in this assay (P36544 whole entry): as above
# [13] = target: T3, 5-hydroxytryptamine receptor 3A (Homo sapiens, UniProt P46098); experiment: Displacement of [3H]GR65630 from human 5HT3A receptor in HEK293 cells; assay type: cell-based
# T3 sequence (P46098 whole entry): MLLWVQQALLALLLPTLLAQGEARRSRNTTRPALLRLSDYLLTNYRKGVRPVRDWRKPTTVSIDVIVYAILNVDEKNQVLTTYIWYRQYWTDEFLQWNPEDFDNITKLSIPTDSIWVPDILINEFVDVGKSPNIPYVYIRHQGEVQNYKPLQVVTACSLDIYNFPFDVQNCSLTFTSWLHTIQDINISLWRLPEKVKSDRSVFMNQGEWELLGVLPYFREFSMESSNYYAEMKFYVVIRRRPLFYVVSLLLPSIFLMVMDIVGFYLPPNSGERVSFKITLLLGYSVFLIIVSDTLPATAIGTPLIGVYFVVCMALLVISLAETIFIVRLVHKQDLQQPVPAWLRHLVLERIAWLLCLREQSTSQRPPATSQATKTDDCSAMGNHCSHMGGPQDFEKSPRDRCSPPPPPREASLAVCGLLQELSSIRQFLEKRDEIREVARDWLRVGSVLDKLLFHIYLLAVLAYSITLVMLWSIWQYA
# [14] = target: T2, Neuronal acetylcholine receptor subunit alpha-7; experiment: Antagonist activity at human alpha-7 nAChR in tsA201 cells coexpressed with Ric3 by FMP assay; assay type: functional, cell-based
# Target sequence in this assay (P36544 whole entry): as the sequence (P36544 whole entry) above
# [15] = target: T1, Neuronal acetylcholine receptor; alpha3/beta4; experiment: Antagonist activity at rat alpha3beta4 nAChR expressed in HEK293 cells by FMP assay; assay type: functional, cell-based, Homo sapiens; conditions: read-out: IC50
# [16] = target: T3, 5-hydroxytryptamine receptor 3A; experiment: Antagonist activity at human 5HT3A receptor expressed in HEK293 cells by FMP assay; assay type: functional, cell-based; conditions: read-out: IC50
# [17] = cells; assay type: functional, cell-based; conditions: Homo sapiens, HEK293
# [18] = target: T4, Glycine receptor subunit alpha-1 (Homo sapiens, UniProt P23415); experiment: Antagonist activity at human glycine alpha-1 receptor in HEK293 cells by FMP assay; assay type: functional, cell-based
# T4 sequence (P23415 whole entry): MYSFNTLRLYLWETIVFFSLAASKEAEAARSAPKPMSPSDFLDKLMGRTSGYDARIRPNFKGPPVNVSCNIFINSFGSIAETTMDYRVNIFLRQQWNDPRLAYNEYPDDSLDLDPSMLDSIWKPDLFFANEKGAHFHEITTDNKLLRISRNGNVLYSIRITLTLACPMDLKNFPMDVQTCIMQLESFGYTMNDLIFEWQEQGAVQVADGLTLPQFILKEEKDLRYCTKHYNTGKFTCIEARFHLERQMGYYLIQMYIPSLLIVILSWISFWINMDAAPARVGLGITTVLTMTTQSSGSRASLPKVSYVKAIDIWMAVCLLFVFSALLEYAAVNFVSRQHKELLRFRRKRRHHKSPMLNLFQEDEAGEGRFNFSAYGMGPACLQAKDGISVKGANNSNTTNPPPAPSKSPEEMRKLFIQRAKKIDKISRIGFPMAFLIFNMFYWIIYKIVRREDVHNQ
# [19] = target: T2, Neuronal acetylcholine receptor subunit alpha-7; experiment: Displacement of [3H]methyllycaconitine from chimeric alpha7nAChR/5HT3A in tsA201 cells; assay type: cell-based
# Target sequence in this assay (P36544 23-502 limits assumed): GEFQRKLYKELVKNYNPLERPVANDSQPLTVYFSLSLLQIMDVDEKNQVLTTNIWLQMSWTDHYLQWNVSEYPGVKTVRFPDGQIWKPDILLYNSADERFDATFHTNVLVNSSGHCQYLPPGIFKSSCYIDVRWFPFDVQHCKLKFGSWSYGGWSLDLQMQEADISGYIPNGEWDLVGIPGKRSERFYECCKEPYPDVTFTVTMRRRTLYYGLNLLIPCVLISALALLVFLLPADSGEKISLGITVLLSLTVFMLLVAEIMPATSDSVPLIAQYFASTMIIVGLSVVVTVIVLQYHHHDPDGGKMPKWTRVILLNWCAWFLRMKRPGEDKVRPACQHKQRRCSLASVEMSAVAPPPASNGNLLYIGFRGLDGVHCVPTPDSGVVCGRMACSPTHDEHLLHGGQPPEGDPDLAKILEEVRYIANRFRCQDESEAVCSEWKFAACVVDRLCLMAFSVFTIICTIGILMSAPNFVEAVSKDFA
# [20] = Displacement of [3H]methyllycaconitine from chimeric alpha-7nAChR W55A mutant /5HT3A receptor in tsA201 cells; assay type: cell-based, Homo sapiens; summary of the method: as §1
# [21] = Displacement of [3H]methyllycaconitine from chimeric alpha7nAChR W55Y mutant/5HT3A receptor in tsA201 cells; assay type: cell-based, Homo sapiens; summary of the method: as §1
# [22] = Displacement of [3H]methyllycaconitine from chimeric alpha7nAChR R79A mutant/5HT3A receptor R79A mutant in tsA201 cells; assay type: cell-based, Homo sapiens; summary of the method: as §1
# [23] = tested on: tsA201; experiment: Displacement of [3H]methyllycaconitine from chimeric alpha-7nAChR Y93A mutant/5HT3A receptor in tsA201 cells; assay type: cell-based; conditions: Homo sapiens; summary of the method: as §1
# [24] = Displacement of [3H]methyllycaconitine from chimeric alpha-7nAChR N107A mutant/5HT3A receptor in tsA201 cells; assay type: cell-based, Homo sapiens; summary of the method: as §1
# [25] = Displacement of [3H]methyllycaconitine from chimeric alpha7nAChR K145A mutant/5HT3A receptor in tsA201 cells; assay type: cell-based, Homo sapiens; summary of the method: as §1
# [26] = Displacement of [3H]methyllycaconitine from chimeric alpha-7nAChR S148A mutant /5HT3A receptor in tsA201 cells; assay type: cell-based, Homo sapiens; summary of the method: as §1
# [27] = tested on: tsA201; experiment: Displacement of [3H]methyllycaconitine from chimeric alpha-7nAChR W149A mutant/5HT3A receptor in tsA201 cells; assay type: cell-based; conditions: Homo sapiens; summary of the method: as §1
# [28] = tested on: tsA201; experiment: Displacement of [3H]methyllycaconitine from chimeric alpha-7nAChR W149Y mutant/5HT3A receptor W149Y mutant in tsA201 cells; assay type: cell-based; conditions: Homo sapiens; summary of the method: as §1
# [29] = Displacement of [3H]methyllycaconitine from chimeric alpha-7nAChR S150A mutant/5HT3A receptor in tsA201 cells; assay type: cell-based, Homo sapiens; summary of the method: as §1
# [30] = Displacement of [3H]methyllycaconitine from chimeric alpha-7nAChR Y168A mutant/5HT3A receptor in tsA201 cells; assay type: cell-based, Homo sapiens; summary of the method: as §1
# [31] = tested on: tsA201; experiment: Displacement of [3H]methyllycaconitine from chimeric alpha-7nAChR Y188A mutant/5-HT3A receptor in tsA201 cells; assay type: cell-based; conditions: Homo sapiens; summary of the method: as §1
# [32] = Displacement of [3H]methyllycaconitine from chimeric alpha7nAChR Y195A mutant/5HT3A receptor in tsA201 cells; assay type: cell-based, Homo sapiens; summary of the method: as §1
# [33] = Displacement of [3H]methyllycaconitine from chimeric alpha-7nAChR Y195F mutant/5HT3A receptor in tsA201 cells; assay type: cell-based, Homo sapiens; summary of the method: as §1
# [34] = target: T2, Neuronal acetylcholine receptor subunit alpha-7
# Target sequence in this assay (P36544 whole entry): as the sequence (P36544 whole entry) above
compound,measurement,setting,value
C[N+]12CC[C@@H]3[C@@H]4/C(=C\N5c6ccccc6[C@@]67CC[N+]8(C)CC9=CCO[C@H]([C@@H]([C@H]56)[C@H]9C[C@@H]78)N4c4ccccc4)[C@@H](C[C@@H]31)/C(=C\CO)C2.[I-].[I-] (stereo partly drawn),Ki,[1],2200 nM
same,pKi,[1],5.66
same,Activity,[2],inactive
same,Ki,[3],740 nM
same,pKi,[3],6.13
same,IC50,[4]; read-out: IC50,6600 nM
same,IC50,[4]; read-out: pIC50 (converted),6610 nM
same,IC50,[5]; read-out: IC50,8900 nM
same,IC50,[5]; read-out: pIC50 (converted),8910 nM
same,IC50,[6]; read-out: IC50,4700 nM
same,IC50,[6]; read-out: pIC50 (converted),4680 nM
same,IC50,[7]; read-out: IC50,7100 nM
same,IC50,[7]; read-out: pIC50 (converted),7080 nM
same,pKi,[8]; hek293,< 4
same,Ki,[8]; read-out: Ki,> 100000 nM
same,Ki,[9],30000 nM
same,Ki,[10],> 100000 nM
same,pKi,[10]; hek293,< 4
same,Ki,[11]; read-out: Ki,980 nM
same,Ki,[11]; read-out: pKi (converted),1000 nM
same,Ki,[12]; read-out: Ki,620 nM
same,Ki,[12]; read-out: pKi (converted),631 nM
same,Ki,[13],5900 nM
same,IC50,[14]; read-out: IC50,2100 nM
same,IC50,[14]; read-out: pIC50 (converted),2090 nM
same,IC50,[15],30000 nM
same,IC50,[16],4200 nM
same,IC50,[17]; read-out: IC50,> 100000 nM
same,IC50,[17]; read-out: pIC50 (converted),> 100000 nM
same,IC50,[18],> 100000 nM
same,pIC50,[18]; hek293,< 4
same,Ki,[19],970 nM
same,pKi,[19],6.01
same,Ki,[20],3100 nM
same,pKi,[20],5.51
same,Ki,[21],690 nM
same,pKi,[21],6.16
same,Ki,[22],1400 nM
same,pKi,[22],5.86
same,Activity,[23],inactive
same,Ki,[24],1300 nM
same,pKi,[24],5.87
same,Ki,[25],890 nM
same,pKi,[25],6.05
same,Ki,[26],1000 nM
same,pKi,[26],5.98
same,Activity,[27],inactive
same,Activity,[28],inactive
same,Ki,[29],720 nM
same,pKi,[29],6.14
same,Ki,[30],1300 nM
same,pKi,[30],5.89
same,Activity,[31],inactive
same,Ki,[32],6200 nM
same,pKi,[32],5.21
same,Ki,[33],1300 nM
same,pKi,[33],5.9
same,IC50,[34],1400 nM and 1380 nM
